Assay results published in BindingDB's records for doi:10.1016/j.bmcl.2009.02.010 (Konkuk University, 2009).
pIC50: −log10 of the molar value.

Tests used:
[1] = molecular target: T1, Replicase polyprotein 1ab (Severe acute respiratory syndrome coronavirus, UniProt P0C6X7); assay: Inhibition of ATPase activity of SCV helicase assessed as phosphate release by colorimetric assay
How it was run: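 Purified SCV NTPase/helicase (400 nM in 50 mM Tris/HCl pH 6.6) preincubated with compounds for 5 min at rt. Stopped with malachite green/molybdate reagent in 1 M HCl. A620 read after 5 min, with phosphate from a standard curve.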

[2] = molecular target: T1, Replicase polyprotein 1ab; assay: Inhibition of SCV helicase assessed as duplex-DNA unwinding by FRET based assay
How it was run: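 Substrate was 25-bp dsDNA with a 20-dT 5′-overhang. SCV helicase (150 nM in 20 mM HEPES pH 7.4) preincubated with compounds for 5 min at rt. Started with 5X reaction solution (5 mM MgCl2, 45 mM ATP, 25 mM DTT, 100 nM dsDNA substrate as 5X concentrations), then 2 min at 37 °C. Stopped with EDTA plus unmodified trap oligomer, with FRET read-out.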

Compound	pIC50 [1]	pIC50 [2]
O=C(O)C(=O)CC(=O)c1ccc(OCc2ccc(Cl)cc2)cc1 [4-(4-(4-chlorobenzyloxy)phenyl)-2-hydroxy-4-oxobut-2-enoic acid]	< 4.30	< 4.30
O=C(O)C(=O)CC(=O)c1cccc(OCc2ccccc2)c1	< 4.30	< 4.30
O=C(O)C(=O)CC(=O)c1ccccc1OCc1ccccc1	< 4.30	< 4.30
